Measurements published in ChEMBL document CHEMBL3627607, “A Novel Pyrazolopyridine with in Vivo Activity in Plasmodium berghei- and Plasmodium falciparum-Infected Mouse Models from Structure-Activity Relationship Studies around the Core of Recently Identified Antimalarial Imidazopyridazines” (J Med Chem, 2015).

Experiments:
Blood [1] = test: Drug metabolism in mouse assessed as 5-(3-(Cyclopropylsulfonyl)phenyl)-3-(4-(methylsulfonyl)-phenyl)pyrazolo[1,5-a]pyridine level in blood at 50 mg/kg, po after 1 hr; format: ADME, organism-based; conditions: in vivo, read-out: Drug metabolism
Method in brief: (§1)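 Snapshot whole-blood levels of parent and its sulfone metabolite at 1, 4 and 24 h after the first 50 mg/kg oral dose. Samples came from the P. berghei-infected efficacy mice, dosed in HPMC suspension vehicle.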

Plasmodium berghei [2] = test: Antiplasmodial activity against Plasmodium berghei ANKA expressing GFP infected in mouse assessed as reduction of parasitemia level at 50 mg/kg, po qd for 4 days measured on day 4 post last dose by flow cytometric analysis relative to control; format: functional; set-up: scale not given: the % may be the effect or the level left
Method in brief: (§2)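 Mice (n = 3) infected with GFP-transfected P. berghei ANKA. Test agents were suspended in HPMC vehicle (0.5% w/v hydroxypropylmethylcellulose, 0.5% v/v benzyl alcohol, 0.4% v/v Tween 80, 0.9% w/v NaCl in water). Dosed orally at 4, 24, 48 and 72 h post-infection. Parasitemia read by flow cytometry on day 4 (96 h), detection limit 0.1%. Activity = control-minus-treated mean % parasitemia, relative to control.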

[3] = Metabolic stability of the compound in mouse liver microsomes assessed as compound remaining at 0.1 uM after 30 mins by LC-MS/MS analysis; format: ADME; conditions: 0.5 h
[4] = AUC (0 to 8 hrs) in Plasmodium falciparum 3D7 infected in non-myelodepleted NOD-SCID IL2Rgammanull mouse engrafted with human erythrocytes at 1.5 mg/kg, po; format: ADME, organism-based; set-up: dose 1.5 mg/kg, time < 8 hr, route oral; conditions: in vivo
Method in brief: (§3)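 Engrafted NSG (scid IL2Rgc null) mice infected with P. falciparum were given one oral dose per day for four days. Blood was sampled to measure parent and its sulfone metabolite.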

[5] = Tmax in Plasmodium falciparum 3D7 infected in non-myelodepleted NOD-SCID IL2Rgammanull mouse engrafted with human erythrocytes at 10 mg/kg, po; format: ADME, organism-based; conditions: in vivo
Method in brief: (§4)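 Humanized NSG mice infected with P. falciparum received one oral dose per day for 4 consecutive days. Blood was sampled for exposure, with levels of both parent and its main active metabolite measured. Tmax was taken from the blood concentration–time profile after oral dosing.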

Plasmodium berghei [6] = test: Antiplasmodial activity against Plasmodium berghei ANKA expressing GFP infected in mouse assessed as reduction of parasitemia level at 10 mg/kg, po qd for 4 days measured on day 4 post last dose by flow cytometric analysis relative to control; format: functional; set-up: scale not given: the % may be the effect or the level left; method in brief: as §2
Blood [7] = test: Drug metabolism in mouse assessed as 5-(3-(Cyclopropylsulfonyl)phenyl)-3-(4-(methylsulfonyl)-phenyl)pyrazolo[1,5-a]pyridine level in blood at 50 mg/kg, po after 4 hrs; format: ADME, organism-based; conditions: in vivo; method in brief: as §1
[8] = Cmax in Plasmodium falciparum 3D7 infected in non-myelodepleted NOD-SCID IL2Rgammanull mouse engrafted with human erythrocytes at 1.5 mg/kg, po; format: ADME, organism-based; set-up: dose 1.5 mg/kg, route oral; conditions: in vivo; method in brief: as §3
[9] = Drug level in mouse blood at 50 mg/kg, po after 1 hr; format: ADME, organism-based; conditions: read-out: Drug uptake; method in brief: as §1
[10] = AUC (0 to 2 hrs) in Plasmodium falciparum 3D7 infected in non-myelodepleted NOD-SCID IL2Rgammanull mouse engrafted with human erythrocytes at 0.1 mg/kg, po; format: ADME, organism-based; set-up: time < 2 hr, dose 0.1 mg/kg, route oral; conditions: in vivo; method in brief: as §3
Blood [11] = test: Drug metabolism in mouse assessed as 5-(3-(Cyclopropylsulfonyl)phenyl)-3-(4-(methylsulfonyl)-phenyl)pyrazolo[1,5-a]pyridine level in blood at 50 mg/kg, po after 24 hrs; format: ADME, organism-based; conditions: in vivo; method in brief: as §1
[12] = Drug level in mouse blood at 50 mg/kg, po after 24 hrs; format: ADME, organism-based; conditions: blood, read-out: Drug uptake; method in brief: as §1
Plasmodium falciparum [13] = test: Antiplasmodial activity against Plasmodium falciparum 3D7 infected in po dosed non-myelodepleted NOD-SCID IL2Rgammanull mouse engrafted with human erythrocytes assessed as reduction of parasitemia level administered qd for 4 days; format: functional; conditions: 3D7, po, 96 h
Method in brief: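 P. falciparum-infected engrafted NSG mice were dosed orally once daily for four consecutive days. Blood parasitemia was monitored, and a 90% effective dose was derived along with the blood exposure at that dose.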

[14] = Cmax in Plasmodium falciparum 3D7 infected in non-myelodepleted NOD-SCID IL2Rgammanull mouse engrafted with human erythrocytes at 0.5 mg/kg, po; format: ADME, organism-based; set-up: dose 0.5 mg/kg, route oral; conditions: in vivo; method in brief: as §3
[15] = Selectivity index, ratio of IC50 for African green monkey VERO cells to IC50 for Plasmodium falciparum NF54; format: toxicity, cell-based; conditions: read-out: Ratio IC50
[16] = Cmax in Plasmodium falciparum 3D7 infected in non-myelodepleted NOD-SCID IL2Rgammanull mouse engrafted with human erythrocytes at 0.1 mg/kg, po; format: ADME, organism-based; set-up: dose 0.1 mg/kg, route oral; conditions: in vivo; method in brief: as §3
Plasmodium berghei [17] = test: Antiplasmodial activity against Plasmodium berghei ANKA expressing GFP infected in mouse assessed as means survival days at 10 mg/kg, po qd for 4 days; format: functional
Method in brief: (§5)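 Mice (n = 3) infected with GFP-transfected P. berghei ANKA. Compounds dissolved or suspended in HPMC vehicle (0.5% w/v hydroxypropylmethylcellulose, 0.5% v/v benzyl alcohol, 0.4% v/v Tween 80, 0.9% w/v NaCl in water). Dosed orally 4, 24, 48 and 72 h after infection. Parasitemia read by flow cytometry (detection limit 0.1%). Survival recorded as mean survival time in days.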

Plasmodium falciparum [18] = test: Antiplasmodial activity against drug sensitive Plasmodium falciparum NF54 infected in human erythrocytes after 48 hrs by [3H]-hypoxanthine incorporation assay; format: functional, organism-based
Liver microsome [19] = test: Metabolic stability of the compound in rat liver microsomes assessed as compound remaining at 0.1 uM after 30 mins by LC-MS/MS analysis; format: ADME; conditions: 0.5 h
Plasmodium berghei [20] = test: Antiplasmodial activity against Plasmodium berghei ANKA expressing GFP infected in mouse assessed as reduction of parasitemia level at 3 mg/kg, po qd for 4 days measured on day 4 post last dose by flow cytometric analysis relative to control; format: functional; set-up: scale not given: the % may be the effect or the level left; method in brief: as §2
[21] = Selectivity index, ratio of IC50 for African green monkey VERO cells to IC50 for multidrug resistant Plasmodium falciparum K1; format: toxicity, cell-based; conditions: read-out: Ratio IC50
Liver microsome [22] = test: Drug metabolism in rat liver microsomes assessed as 5-(3-(Cyclopropylsulfonyl)phenyl)-3-(4-(methylsulfonyl)-phenyl)pyrazolo[1,5-a]pyridine formation at 10 uM after 1 hr by LC-MS/MS analysis; format: ADME
Method in brief: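 Metabolites identified by LC-ESI-MS/MS after in vitro incubation with rat liver microsomes.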

[23] = AUC (0 to 8 hrs) in Plasmodium falciparum 3D7 infected in non-myelodepleted NOD-SCID IL2Rgammanull mouse engrafted with human erythrocytes at 10 mg/kg, po; format: ADME, organism-based; set-up: time < 8 hr, dose 10 mg/kg, route oral; conditions: in vivo; method in brief: as §3
[24] = Oral bioavailability in rat at 15 mg/kg; format: ADME, organism-based; conditions: in vivo
Blood [25] = test: Drug metabolism in rat blood assessed as 5-(3-(Cyclopropylsulfonyl)phenyl)-3-(4-(methylsulfonyl)-phenyl)pyrazolo[1,5-a]pyridine formation at 20 mg/kg, po and 5 mg/kg, iv by LC-MS/MS analysis; format: ADME, organism-based; conditions: in vivo
Method in brief: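 Metabolites identified by LC-ESI-MS/MS in blood samples from the rat PK study (oral and intravenous dosing).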

[26] = Tmax in Plasmodium falciparum 3D7 infected in non-myelodepleted NOD-SCID IL2Rgammanull mouse engrafted with human erythrocytes at 1.5 mg/kg, po; format: ADME, organism-based; conditions: in vivo; method in brief: as §4
[27] = Half life in rat at 15 mg/kg, po; format: ADME, organism-based; conditions: in vivo
[28] = AUC (0 to 23 hrs) in Plasmodium falciparum 3D7 infected in non-myelodepleted NOD-SCID IL2Rgammanull mouse engrafted with human erythrocytes at 30 mg/kg, po; format: ADME, organism-based; set-up: dose 30 mg/kg, time < 23 hr, route oral; conditions: in vivo; method in brief: as §3
Plasmodium berghei [29] = test: Antiplasmodial activity against Plasmodium berghei ANKA expressing GFP infected in mouse assessed as means survival days at 50 mg/kg, po qd for 4 days; format: functional; method in brief: as §5

C[S+]([O-])c1ccc(-c2cnn3ccc(-c4cccc(S(=O)(=O)C5CC5)c4)cc23)cc1 (centres undefined)
concentration (Blood [1]): 7.9 µM | Activity (Plasmodium berghei [2]): 99.8% | Stability [3]: Stable | AUC(0-t) at 8 h [4]: 40.5 ng·h/mL | Tmax [5]: 2 h | Activity (Plasmodium berghei [6]): 99.9% | Drug metabolism (Blood [7]): 10.3 µM | Cmax [8]: 30 ng/mL | concentration at 1 h [9]: 2960 nM | AUC(0-t) at 2 h [10]: 2.1 ng·h/mL | Drug metabolism (Blood [11]): 3.1 µM | concentration at 24 h [12]: 30 nM | ED90 (Plasmodium falciparum [13]): 0.5 mg/kg | Cmax [14]: 4 ng/mL | selectivity ratio [15]: > 1000 | Cmax [16]: 2 ng/mL | MSD (Plasmodium berghei [17]): 8 days | IC50 (Plasmodium falciparum [18]): 6 nM | Stability (Liver microsome [19]): Stable | Activity (Plasmodium berghei [20]): 75% | selectivity ratio [21]: > 1000 | Drug metabolism (Liver microsome [22]): metabolite_detected | AUC(0-t) at 8 h [23]: 293 ng·h/mL | bioavailability [24]: 14% | Drug metabolism (Blood [25]): metabolite_detected | Tmax [26]: 30 min | half-life [27]: 60 min | AUC(0-t) at 23 h [28]: 1240 ng·h/mL | MSD (Plasmodium berghei [29]): >30 days
